Laboratory results reported in ChEMBL document CHEMBL4028851, “Discovery of Potent Small-Molecule Inhibitors of Ubiquitin-Conjugating Enzyme UbcH5c from α-Santonin Derivatives” (J Med Chem, 2017).
pKd: −log10 of the molar value. Activity calls are given as the source filed them. The rule behind the calls is not given here.

Legend:
in vitro = details: human, HEK-293T cells
[1] = molecular target: Ubiquitin-conjugating enzyme E2 D3 (Mus musculus) (UniProt P61079); assay: Inhibition of UbcH5c in mouse b.End3 cells assessed as decrease in TNF-alpha-mediated IkB-alpha phosphorylation preincubated for 2 hrs followed by TNF-alpha stimulation for 20 mins by Western blot analysis; format: cell-based
Ubiquitin-conjugating enzyme E2 D3 (Mus musculus), sequence (P61079 whole entry, looked up): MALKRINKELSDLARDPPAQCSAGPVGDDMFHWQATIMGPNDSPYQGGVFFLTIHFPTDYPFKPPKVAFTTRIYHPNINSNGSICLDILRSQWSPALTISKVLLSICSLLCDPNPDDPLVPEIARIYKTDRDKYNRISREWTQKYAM
Method in brief: (§1)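 bEnd.3 cells (DMEM, 10% FBS) were pretreated with compound at 2.5, 5 or 10 µM for 2 h, then stimulated with 20 ng/mL TNF-α (15 min in the methods, 20 min in the legend). Lysates were run on 10% SDS-PAGE and immunoblotted for phospho-IκBα, IκBα, phospho-p65 and p65, with GAPDH as loading control.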

[2] = molecular target: Ubiquitin-conjugating enzyme E2 D3 (Mus musculus) (UniProt P61079); assay: Inhibition of UbcH5c in mouse b.End3 cells assessed as decrease in TNF-alpha-mediated IkB-alpha degradation preincubated for 2 hrs followed by TNF-alpha stimulation for 20 mins by Western blot analysis; format: cell-based
Method in brief: as §1

[3] = molecular target: Ubiquitin-conjugating enzyme E2 D3 (Mus musculus) (UniProt P61079); assay: Inhibition of UbcH5c in mouse b.End3 cells assessed as decrease in TNF-alpha-mediated IkB-alpha degradation at 10 uM preincubated for 2 hrs followed by TNF-alpha stimulation for 15 mins by Western blot analysis
[4] = molecular target: Ubiquitin-conjugating enzyme E2 D3 (Mus musculus) (UniProt P61079); assay: Inhibition of UbcH5c in mouse b.End3 cells assessed as decrease in TNF-alpha-mediated IkB-alpha phosphorylation at 10 uM preincubated for 2 hrs followed by TNF-alpha stimulation for 20 mins by Western blot analysis; format: cell-based
Method in brief: as §1

[5] = molecular target: Ubiquitin-conjugating enzyme E2 D3 (Mus musculus) (UniProt P61079); assay: Inhibition of UbcH5c in mouse b.End3 cells assessed as decrease in TNF-alpha-mediated p65 phosphorylation preincubated for 2 hrs followed by TNF-alpha stimulation for 20 mins by Western blot analysis; format: cell-based
Method in brief: as §1

[6] = molecular target: T1, Ubiquitin-conjugating enzyme E2 D3 (Homo sapiens, UniProt P61077); assay: Inhibition of UbcH5c (unknown origin) at 1 uM preincubated for 15 mins followed by E1, Ub and ATP addition measured after 40 mins by Western blot analysis
T1 sequence (P61077 whole entry, looked up): as the sequence (P61079 whole entry, looked up) above

[7] = molecular target: T1, Ubiquitin-conjugating enzyme E2 D3; assay: Binding affinity to human recombinant UbcH5c by SPR analysis

Compound | inhibition [3] | inhibition [4] | inhibition [6] | cytotoxicity at 5 µM (in vitro) [%] | other results
C=C1C(=O)O[C@H]2c3c(C)c(OC(=O)c4cccnc4)cc(C)c3CC[C@@H]12 | – | – | – | < 20 | –
C=C1C(=O)O[C@H]2c3c(C)c(OCc4ccccc4C(F)(F)F)cc(C)c3CC[C@@H]12 | – | – | – | < 20 | –
C=C1C(=O)O[C@@H]2C3[C@@H](C)[C@@H](OC(=O)CCCC)CC[C@]3(C)CC[C@@H]12 (some centres not stated) | – | – | inactive | – | –
C=C1C(=O)O[C@H]2c3c(C)c(OCc4ccc(OC(F)(F)F)cc4)cc(C)c3CC[C@@H]12 | – | – | – | < 20 | –
C=C1C(=O)O[C@@H]2C3[C@@H](C)[C@@H](OC(=O)C4CCCCC4)CC[C@]3(C)CC[C@@H]12 (some centres not stated) | – | – | inactive | – | –
C=C1C(=O)O[C@@H]2C3[C@@H](C)[C@@H](OC(=O)c4ccco4)CC[C@]3(C)CC[C@@H]12 (some centres not stated) | – | – | – | < 20 | –
C=C1C(=O)O[C@@H]2C3[C@@H](C)[C@@H](OC(=O)C4CCCC4)CC[C@]3(C)CC[C@@H]12 (some centres not stated) | – | – | inactive | – | –
C=C1C(=O)O[C@@H]2C3=C(C)[C@@H](OC(=O)/C=C/c4ccc(OCCC)cc4)CC3[C@](C)(OC(C)=O)CC[C@@H]12 (some centres not stated) | – | – | – | < 20 | –
C=C1C(=O)O[C@@H]2C3=C(C)[C@@H](OC(=O)c4ccc(C)cc4)CC3[C@](C)(OC(C)=O)CC[C@@H]12 (some centres not stated) | – | – | – | < 20 | –
C=C1C(=O)O[C@H]2c3c(C)c(OC(=O)/C=C/c4cccs4)cc(C)c3CC[C@@H]12 | – | – | – | < 20 | –
C=C1C(=O)O[C@@H]2C[C@]3(C)C(=C[C@H]12)[C@@H](C)CC[C@H]3O | Active | Active | – | – | pKd [7]: 5.59
C=C1C(=O)O[C@H]2c3c(C)c(OC(=O)/C=C/c4ccc(OC(F)(F)F)cc4)cc(C)c3CC[C@@H]12 | – | – | – | < 20 | –

The next lines start with results.

inhibition [3] | inhibition [4] | inhibition [6] | Compound | cytotoxicity at 5 µM (in vitro) [%] | other results
Active | Active | – | C=C1C(=O)O[C@@H]2C3[C@@H](C)[C@@H](OC(=O)c4cccc(I)c4)CC[C@]3(C)CC[C@@H]12 (some centres not stated) | < 20 | inhibition [1]: Dose-dependent effect; inhibition [2]: Dose-dependent effect; inhibition [5]: Dose-dependent effect
Active | Active | – | C=C1C(=O)O[C@H]2c3c(C)c(OC(=O)/C=C/c4cccnc4)cc(C)c3CC[C@@H]12 | < 20 | inhibition [1]: Dose-dependent effect; inhibition [2]: Dose-dependent effect; inhibition [5]: Dose-dependent effect
– | – | inactive | C=C1C(=O)O[C@@H]2C3[C@@H](C)[C@@H](OC(=O)CCC)CC[C@]3(C)CC[C@@H]12 (some centres not stated) | – | –
Active | Active | – | C=C1C(=O)O[C@@H]2C3=C(C)[C@@H](OC(=O)c4ccccc4)CC3[C@](C)(OC(C)=O)CC[C@@H]12 (some centres not stated) | < 20 | inhibition [1]: Dose-dependent effect; inhibition [2]: Dose-dependent effect; inhibition [5]: Dose-dependent effect
Active | Active | – | C=C1C(=O)O[C@@H]2C3[C@@H](C)[C@@H](OC(=O)c4ccc(I)cc4)CC[C@]3(C)CC[C@@H]12 (some centres not stated) | < 20 | inhibition [1]: Dose-dependent effect; inhibition [2]: Dose-dependent effect; inhibition [5]: Dose-dependent effect
Active | Active | – | C=C1C(=O)O[C@@H]2C3=C(C)[C@@H](OC(=O)c4ccc(Cl)cc4)CC3[C@](C)(OC(C)=O)CC[C@@H]12 (some centres not stated) | < 20 | inhibition [1]: Dose-dependent effect; inhibition [2]: Dose-dependent effect; inhibition [5]: Dose-dependent effect
– | – | inactive | C=C1C(=O)O[C@@H]2C3[C@@H](C)[C@@H](OC(C)=O)CC[C@]3(C)CC[C@@H]12 (some centres not stated) | – | –
– | – | inactive | C=C1C(=O)O[C@@H]2C3[C@@H](C)[C@@H](OC(=O)CC)CC[C@]3(C)CC[C@@H]12 (some centres not stated) | – | –
